Assays:
[1] = molecular target: recombinant human G6PD (Homo sapiens, UniProt P11413); test: G6PD diaphorase-coupled enzymatic assay; format: biochemical
Summary of the method: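 Recombinant human G6PD was expressed in E. coli with an N-terminal His6 tag, purified on Ni, thrombin-cleaved and size-excluded. Reactions started with 1 mM G6P at 30 °C, read each minute (ex 530/em 590 nm). RFU/min was normalised to no-compound wells, and IC50 came from a 4-parameter fit.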

[2] = test system: G6PD cellular activity in HepG2 cells; test: 6-pg levels in HepG2 cells; format: cell-based, human
Summary of the method: (§1)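 Adherent HepG2 or HCT116 cells were grown to 80% confluency in 6-well plates, then given fresh medium containing the test compound over a dose range. They were incubated 2 h at 37 °C, 5% CO2. Metabolites were extracted ~30 min at −20 °C, scraped and centrifuged (15 min, 16,000 rpm, 4 °C). Supernatants were analysed by LC-MS for 6-pg, NADPH and NADP+ (n = 3).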

[3] = test system: G6PD cellular activity in HCT116-mPgd cells; test: 6-pg levels in HCT116-mPgd cells; format: cell-based, human; conditions: dose response, compared with DHEA
[4] = test system: G6PD cellular activity in HCT116 cells; test: NADPH active hydride 2H-labeling from [1-2H]-glucose in HCT116 cells; format: cell-based, human
Summary of the method: (§2)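 HCT116 cells were incubated 2 h at 37 °C, 5% CO2 in medium containing [1-2H]-glucose tracer plus increasing doses of the test compound. Read-out was 2H transfer to the NADPH active hydride or to free palmitic acid, measured by LC-MS; dose-response curves, n = 3.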

[5] = test system: G6PD cellular activity in HCT116 cells; test: Free palmitic acid; format: cell-based, human; conditions: dose response
Summary of the method: as §2

[6] = test system: HCT116 and HepG2 cells; test: NADPH pools and NADP+/NADPH ratio in HCT116 and HepG2 cells; format: cell-based, human
Summary of the method: as §1

[7] = molecular target: G6PD in HepG2 lysates (Homo sapiens, UniProt P11413); test: Cellular thermal shift assay; format: binding; conditions: 50 μM, up to 56 °C
Chain of G6PD in HepG2 lysates (P11413 whole entry): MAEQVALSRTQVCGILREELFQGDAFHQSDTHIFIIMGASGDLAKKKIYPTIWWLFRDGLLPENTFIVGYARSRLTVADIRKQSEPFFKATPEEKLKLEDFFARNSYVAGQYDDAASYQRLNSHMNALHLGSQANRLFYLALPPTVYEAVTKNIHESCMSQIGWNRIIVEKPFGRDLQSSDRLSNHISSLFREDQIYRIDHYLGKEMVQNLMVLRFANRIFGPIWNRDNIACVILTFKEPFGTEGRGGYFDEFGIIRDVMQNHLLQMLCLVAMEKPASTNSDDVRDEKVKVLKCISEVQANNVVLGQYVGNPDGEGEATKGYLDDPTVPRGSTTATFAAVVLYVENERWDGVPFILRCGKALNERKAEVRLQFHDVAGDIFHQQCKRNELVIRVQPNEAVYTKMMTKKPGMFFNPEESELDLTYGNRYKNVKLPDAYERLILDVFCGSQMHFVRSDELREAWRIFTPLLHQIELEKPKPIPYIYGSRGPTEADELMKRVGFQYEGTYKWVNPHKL
Summary of the method: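 Lysates took test compound or DMSO for 30 min on ice, then were heated 3 min at 47, 50, 53 or 56 °C. After 3 min cooling at room temperature, insoluble material was spun out (17,000 g, 20 min). G6PD signal is expressed relative to the DMSO control.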

[8] = test system: HCT116 cells; test: Colony formation; format: cell-based, human; conditions: increasing doses
[9] = test system: T cell lineages; test: LC-MS quantification of NADPH and NADP+ pools, T cell lineages; format: cell-based
Summary of the method: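 Suspension T cells (2×10^6 in 1 mL medium, 12-well plates) were incubated with the test compound. Metabolites were acid-extracted 5 min on ice and neutralised with NH4HCO3. After centrifugation (15 min, 16,000 rpm, 4 °C), supernatants were analysed for NADPH and NADP+ by LC-MS.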

[10] = test system: RBC = red blood cells (mouse); test: LC-MS quantification of NADPH pools, RBCs; format: cell-based
Summary of the method: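 Mouse blood was collected by cardiac puncture into heparin. Serum and buffy coat were removed after a 500 rpm spin at 4 °C, and cells were washed three times in PBS and used immediately in RPMI. Red cells (2×10^6 in 1 mL, 12-well plates) were incubated with the test compound, acid-extracted, neutralised with NH4HCO3, and analysed for NADPH by LC-MS.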

[11] = test system: mouse bone-marrow derived macrophages; test: LC-MS quantification of NADPH pools, macrophages; format: cell-based
[12] = test system: neutrophils; test: NADPH in neutrophils; format: cell-based
Summary of the method: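 Mouse neutrophils were enriched by negative selection from femur/tibia bone marrow of 8–12 week old mice. Cells were cultured in RPMI with 10% heat-inactivated FBS, 5 mM HEPES and 2 mM EDTA. Metabolites were extracted after 30 min of PMA stimulation and analysed for NADPH by LC-MS.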

[13] = test system: G6PD in active mouse CD8+ and CD4+ T cells; test: NADPH labeling, NADPH, NADP+ and 6-pg levels in active T cells; format: cell-based
Summary of the method: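 Active CD8+ T cells (day 4–5 post-activation), including cells from G6PD-Tg mice and littermate controls, were treated 2 h with increasing test-compound doses, with a [1-2H]-glucose tracer for labeling. For reversibility, cells were pretreated 2 h, then moved to final media for 2 h. For absolute quantification, extracts were spiked with NADP+ or NADPH standards, and packed cell volume was taken as 1.5 µL per 2 × 10^6 cells. Analysis was by LC-MS, n = 3, two-tailed unpaired t-test.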

[14] = test system: oxPPP flux in active CD8+ T cells; test: Absolute oxPPP flux by 14CO2 emission; format: cell-based, mouse; conditions: 10 μM, 4 h
Summary of the method: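 Active mouse CD8+ T cells were used at day 4 post plate-bound anti-CD3/anti-CD28 stimulation, cultured with IL-2. Three million cells were incubated 4 h in a sealed flask with 0.1% DMSO or 10 μM test compound. Released 14CO2 was trapped in 10 M KOH, the reaction was stopped with 1 M HCl, and radioactivity was counted by scintillation. Flux (fmol h-1 cell-1) was normalised to cell number, labeling time and tracer fraction; mean ± SD, n = 5.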

[15] = test system: active CD8+ T cells; test: Fatty acid synthesis; format: cell-based, mouse; conditions: 2 h, [U-13C]glucose tracer
[16] = test system: active CD8+ and CD4+ T cells; test: Intracellular ROS; format: cell-based, mouse; conditions: 2 h
Summary of the method: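 Active mouse T cells were incubated 2 h with increasing test-compound concentrations, then stained with CellROX Green and a viability dye and analysed by flow cytometry.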

[17] = test system: mouse naïve CD8+ T cells stimulated by CD3/CD28 + IL-2; test: T cell activation markers; format: cell-based; conditions: increasing concentrations
Summary of the method: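 Naïve CD8+ T cells were isolated from mouse spleens as strained single-cell suspensions in PBS with 0.5% BSA and 2 mM EDTA. Cells were rested with IL-7 (50 U/mL) or stimulated 48 h on plate-bound anti-CD3 (10 µg/ml) plus anti-CD28 (5 µg/ml) in RPMI with 100 μM alanine and IL-2 (100 U/mL), with increasing test compound. Read-outs were Live/Dead Aqua viability, surface CD69 and CD25, and FSC-A size. Two independent experiments were run.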

[18] = test system: CD8+ T cells; test: CD8+ T cell proliferation by Cell Trace Violet dilution; format: cell-based, mouse; conditions: day 4 post-activation
Summary of the method: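 Naïve CD8+ T cells were isolated from mouse spleen by magnetic bead selection and stained with CellTrace Violet. Cells were kept naïve with IL-7 or stimulated with anti-CD3/anti-CD28 + IL-2, in increasing test-compound concentrations. Cells were refed at days 2 and 3. At day 4, dye dilution was read by flow cytometry with propidium iodide as viability stain; 2 independent experiments.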

[19] = test system: CD8+ T cells; test: CD8+ T cell viability; format: cell-based, mouse
[20] = test system: CD4+ T cells; test: CD4+ T cell proliferation by CFSE dilution; format: cell-based, mouse; conditions: day 3 post-activation
Summary of the method: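 In a Treg suppression set-up, mouse Tconv cells were labeled with CFSE and Treg cells with CellTrace Violet. Tconv cells were stimulated with irradiated antigen-presenting cells plus CD3ε mAb (1 µg/mL). After 72 h, proliferation was read by flow cytometry as dye dilution.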

[21] = test system: active CD8+ T cells; test: Intracellular cytokines in active CD8+ T cells; format: cell-based, mouse; conditions: PMA + IO, increasing doses
Summary of the method: (§3)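 Mouse CD4+ or CD8+ T cells were activated 48 h with plate-bound anti-CD3 (10 µg/ml)/anti-CD28 (5 µg/ml), IL-2 (100 U/mL) and 100 μM alanine, then kept in IL-2 and used at day 4–5. Cells were restimulated 6 h with PMA (20 ng/ml) + ionomycin (1 ug/ml), GolgiStop and increasing test-compound concentrations. After Live/Dead Aqua, CD4/CD8a surface staining, fixation and permeabilisation, IFNγ, TNFα and IL-2 were read by flow cytometry.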

[22] = test system: active CD4+ T cells; test: Intracellular cytokines in active CD4+ T cells; format: cell-based, mouse; conditions: PMA + IO, increasing doses
Summary of the method: as §3

[23] = test system: CD4+ T cells (Foxp3+ iTreg); test: Foxp3+ iTreg formation and proliferation; format: cell-based, mouse; conditions: CD3/CD28 stimulation in the presence of TGF-β
[24] = test system: bone marrow derived macrophages; test: Intracellular cytokines and iNOS in bone marrow derived macrophages; format: cell-based, mouse
Summary of the method: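 Mouse bone-marrow progenitors from femur and tibia were matured in DMEM with 10% FBS and 20% L929-conditioned medium. Macrophages were stimulated 6 h with LPS (100 ng/mL) + IFNγ (20 ng/mL), with GolgiStop and increasing test-compound concentrations. Cells were stained with Live/Dead Aqua, fixed and permeabilised, and stained for TNFα, IL-6 and iNOS before flow cytometry; 2 independent experiments.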

[25] = test system: mouse neutrophils; test: Neutrophil oxidative burst assay; format: cell-based; conditions: PMA 100 nM, 50 μM
Summary of the method: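 Mouse bone-marrow neutrophils were plated at 2 × 10^5 cells/well in bicarbonate-free RPMI 1640 on Cell-Tak-coated wells, spun 200 × g for 1 min and rested 1 h at 37 °C. Test compound (50 µM) or vehicle was added just before the run. Oxidative burst was triggered with PMA (100 nM), and rotenone + antimycin A (0.5 µM each) were added at t = 20 min. OCR was measured by extracellular flux analysis; n = 6.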

[26] = test system: human neutrophils; test: Neutrophil oxidative burst assay; format: cell-based; conditions: PMA 100 nM, 50 μM
Summary of the method: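 Human neutrophils were plated at 5 × 10^4 cells/well in RPMI 1640 with 0.1% human serum albumin on Cell-Tak-coated wells, spun 200 × g for 1 min and rested 1 h at 37 °C. Test compound (50 µM) or vehicle was added just before the run. Burst was triggered with PMA (100 nM), and OCR was measured by extracellular flux analysis; n = 6.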

[27] = test system: HCT116 cells; test: Metabolomics in wild-type and ΔG6PD HCT116 cells; format: cell-based, human; conditions: 50 μM, 2 h
Summary of the method: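 Adherent cells were grown to 80% confluency. Medium containing test compound was added, and cells were held at 37 °C in 5% CO2 for 2 h. Extraction was at −20 °C for ~30 min, after which wells were scraped and extracts centrifuged (16,000 rpm, 15 min, 4 °C). Supernatants were stored at −80 °C and analysed by LC-MS.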

[28] = test system: CD8+ T cells; test: Untargeted metabolomics on CD8+ T cells; format: cell-based, mouse; conditions: active CD8+ T cells, 2 h
Summary of the method: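 Active mouse CD8+ T cells were treated 2 h with the test compound. Water-soluble metabolites were extracted and profiled by LC-MS; mean, n = 3. Metabolites with fold-change > 4 were flagged.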

Chain of recombinant human G6PD (P11413 28-515): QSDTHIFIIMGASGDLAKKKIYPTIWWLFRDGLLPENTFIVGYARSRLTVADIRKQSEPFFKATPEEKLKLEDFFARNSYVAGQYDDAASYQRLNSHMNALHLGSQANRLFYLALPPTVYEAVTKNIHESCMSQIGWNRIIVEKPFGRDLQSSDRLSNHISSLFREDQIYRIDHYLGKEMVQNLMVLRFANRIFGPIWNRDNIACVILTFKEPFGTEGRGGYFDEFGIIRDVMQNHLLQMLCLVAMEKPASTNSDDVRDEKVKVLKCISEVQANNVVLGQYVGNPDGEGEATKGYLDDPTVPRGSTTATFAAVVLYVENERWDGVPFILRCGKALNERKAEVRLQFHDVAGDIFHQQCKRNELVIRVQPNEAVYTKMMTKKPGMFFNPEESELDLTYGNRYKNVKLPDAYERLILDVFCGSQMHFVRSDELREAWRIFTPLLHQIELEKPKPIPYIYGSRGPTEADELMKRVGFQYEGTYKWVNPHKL

N#Cc1cc(Nc2ncc3c(n2)CCCCC3=O)cs1 [G6PDi-1, 4-([5-oxo-6H,7H,8H,9H-cyclohepta[d]pyrimidin-2-yl]amino)thiophene-2-carbonitrile]
mode of binding to G6PD ([1]; in vitro dilution experiments and competition assays against both substrates): reversibly and non-competitively
dose-dependent decrease in 6-pg levels ([2]; HepG2 cells, dose response): dose-dependent decrease
IC50 ([2]; Homo sapiens, HepG2, read-out: IC50 for decrease in 6-pg levels): ~13 µM
suppression of 6-pg levels [3]: much more effectively suppressed
dose-dependent decrease in 2H transfer to NADPH's active hydride ([4]; dose response): dose-dependent decrease
dose-dependent decrease in 2H transfer to C16:0 [5]: dose-dependent decrease
NADPH pools ([6]; HCT116 and HepG2 cells): largely unperturbed
NADP+/NADPH ([6]; HCT116 cells, dose response): dose-dependent increase
thermal stabilization of G6PD [7]: significant thermal stabilization
colony formation [8]: dose-dependent decrease
decrease in NADPH [9]: greater than 10 fold
sensitivity of NADPH pools [10]: fairly sensitive
effect on NADPH [11]: did not decrease
effect on NADPH [12]: did impact NADPH
time to restoration of NADPH, NADP+ and 6-pg levels after removing the inhibitor ([13]; activated CD8+ T cells): ≤ 2 h
effect of G6PD overexpression on dose response of NADPH and NADP+ ([13]; active CD8+ T cells from G6PD-Tg mice vs littermate controls): markedly shifted the dose response
time to onset of effects on NADPH labeling and NADP+, NADPH and 6-pg levels ([13]; active CD8+ T cells, 50 μM): ≤ 10 min
NADPH and 6-pg levels ([13]; mouse CD8+ and CD4+ T cells day 4–5 post-activation): decreased
2H transfer from glucose to NADPH ([13]; mouse CD8+ and CD4+ T cells day 4–5 post-activation, 10 μM, [1-2H]-glucose): completely blocked
absolute oxPPP flux [14]: blocked
fatty acid synthesis [15]: nearly completely ablated
reactive oxygen species (ROS) [16]: elevated
upregulation of activation markers and activation-dependent increase in cell size [17]: did not alter
activation-dependent proliferation [18]: minimal effect
viability [19]: minimal effect
proliferation of CD4+ T cells [20]: minimal effect
IFNγ and TNF-α production [21]: blocked
IL-2 and TNF-α production [22]: blocked
formation and proliferation of Foxp3+ cells [23]: unaffected
LPS-induced pro-inflammatory cytokine production or iNOS upregulation [24]: did not decrease
oxidative burst (oxygen consumption rate) [25]: decreased
oxidative burst (oxygen consumption rate) [26]: decreased
off-target metabolic effects [27]: some potential off-target effects on purine nucleosides
specificity of metabolic effects [28]: clean on-target activity

CN(c1cccc(C#N)c1)c1ncc2c(n1)CCCC2=O [G6PDi-neg-ctrl, 3-[methyl(5-oxo-5,6,7,8-tetrahydroquinazolin-2-yl)amino]benzonitrile]
in vitro activity against human G6PD [1]: lacked any activity

Cc1cccc(Nc2ncc3c(n2)CCCC3=O)c1 [G6PDi-precursor, 2-[(3-methylphenyl)amino]-5,6,7,8-tetrahydroquinazolin-5-one]
in vitro activity against human G6PD [1]: low micromolar

OC[C@H]1O[C@@H](Oc2cc(O)cc(/C=C/c3ccc(O)cc3)c2)[C@H](O)[C@@H](O)[C@@H]1O [polydatin, reference compound]
effect on 6-pg levels ([2]; HepG2 cells, 50 μM, 2 h): failed to decrease
effect on NADPH active hydride labeling ([4]; 50 μM, 2 h): failed to decrease

Reference: PMC7311271 (Nature chemical biology, 2020)
